The values that follow come from ChEMBL document CHEMBL1138117, “Hybrid antibacterials. DNA polymerase-topoisomerase inhibitors” (J Med Chem, 2006).

For one assay, the system named is Mus musculus. Description: Effect on survival of mice after ip infection with Staphylococcus aureus Smith. Format: functional. The procedure, abridged:
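Male Swiss-Webster mice (20–24 g) were given 10⁸ CFU of log-phase S. aureus Smith ip, grown in LB at 37 °C and washed in cold broth. A single iv tail-vein dose was given in DCP vehicle (10% DMA, 10% Cremophor EL in PBS, pH 9.5; 5 mL/kg) 15 min post-infection. Survival was scored at 72 h and ED50 derived.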

For assay [1], the system named is Enterococcus faecium. Description: Antibacterial activity against Vancomycin resistant Enterococcus faecium VRE 700802. Format: functional.
A further assay deals with Bacillus subtilis. The assay can be described thus: Antibacterial activity against Bacillus subtilis BD54. Format: functional.
For assay [2], the system named is Enterococcus faecium. Description: Antibacterial activity against Enterococcus faecium 19434. Format: functional.
The test system of the next assay is Escherichia coli. The assay can be described thus: Antibacterial activity against Escherichia coli J53. Format: functional.
A further assay has as its system Enterococcus faecalis. The assay can be described thus: Antibacterial activity against Enterococcus faecalis 29212. Format: functional.
In assay [3] the test system is Staphylococcus aureus. The assay can be described thus: Antibacterial activity against methicillin resistant Staphylococcus aureus MRSA 1094. Format: functional.
In assay [4] the target is DNA polymerase III PolC-type (Bacillus subtilis (strain 168), UniProt P13267). Description: Binding affinity to Bacillus subtilis DNA polymerase3C. The settings on record: read-out: Ki. The procedure, abridged:
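Homogeneous recombinant B. subtilis pol IIIC was assayed in 96-well format on activated calf thymus DNA. Apparent Ki values were determined in a truncated assay lacking the competitor dGTP.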

In assay [5] the test system is Staphylococcus aureus. Description: Antibacterial activity against Staphylococcus aureus smith. Format: functional.
Assay [6] relates to Staphylococcus aureus. Description: Antibacterial activity against Staphylococcus aureus 25293. Format: functional.

Converted amounts (≈) assume the structure as drawn.

Sequence of DNA polymerase III PolC-type (P13267 whole entry, the tested form may be a part): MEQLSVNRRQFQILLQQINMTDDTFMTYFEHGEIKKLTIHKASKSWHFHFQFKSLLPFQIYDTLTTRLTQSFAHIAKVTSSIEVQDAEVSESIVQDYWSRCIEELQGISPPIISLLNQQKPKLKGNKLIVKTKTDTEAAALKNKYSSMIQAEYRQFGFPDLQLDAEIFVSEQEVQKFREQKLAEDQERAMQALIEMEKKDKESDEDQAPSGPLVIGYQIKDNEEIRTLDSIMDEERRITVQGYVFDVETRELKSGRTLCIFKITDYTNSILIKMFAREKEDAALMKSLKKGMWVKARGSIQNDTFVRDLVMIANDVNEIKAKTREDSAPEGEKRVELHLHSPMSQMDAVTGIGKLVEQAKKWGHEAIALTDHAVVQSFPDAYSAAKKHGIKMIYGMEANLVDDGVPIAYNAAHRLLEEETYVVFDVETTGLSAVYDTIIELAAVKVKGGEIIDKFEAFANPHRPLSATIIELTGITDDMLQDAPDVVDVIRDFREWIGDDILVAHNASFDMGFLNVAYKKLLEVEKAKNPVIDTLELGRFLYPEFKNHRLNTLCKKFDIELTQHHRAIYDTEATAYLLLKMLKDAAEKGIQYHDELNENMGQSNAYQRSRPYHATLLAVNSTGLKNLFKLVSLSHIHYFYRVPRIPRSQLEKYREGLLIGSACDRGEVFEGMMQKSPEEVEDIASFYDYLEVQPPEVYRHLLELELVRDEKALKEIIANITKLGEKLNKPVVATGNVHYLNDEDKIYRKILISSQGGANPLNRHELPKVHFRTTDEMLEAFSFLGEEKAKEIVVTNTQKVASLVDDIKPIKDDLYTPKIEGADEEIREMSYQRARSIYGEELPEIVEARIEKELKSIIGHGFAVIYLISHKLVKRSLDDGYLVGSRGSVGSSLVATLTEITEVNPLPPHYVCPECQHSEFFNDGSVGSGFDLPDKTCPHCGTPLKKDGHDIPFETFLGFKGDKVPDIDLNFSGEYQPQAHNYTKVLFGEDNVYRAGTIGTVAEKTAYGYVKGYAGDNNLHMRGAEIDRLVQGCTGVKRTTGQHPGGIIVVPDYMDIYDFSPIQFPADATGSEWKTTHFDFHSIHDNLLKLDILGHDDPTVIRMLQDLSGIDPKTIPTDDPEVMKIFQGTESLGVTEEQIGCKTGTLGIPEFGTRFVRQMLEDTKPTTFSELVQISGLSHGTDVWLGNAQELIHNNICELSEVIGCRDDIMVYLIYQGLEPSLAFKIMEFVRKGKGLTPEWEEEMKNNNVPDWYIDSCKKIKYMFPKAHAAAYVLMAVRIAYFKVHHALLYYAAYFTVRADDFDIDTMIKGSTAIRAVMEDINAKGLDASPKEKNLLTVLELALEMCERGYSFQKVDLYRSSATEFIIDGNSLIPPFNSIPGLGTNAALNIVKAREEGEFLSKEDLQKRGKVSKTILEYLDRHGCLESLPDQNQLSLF

In the assay on Mus musculus, `CCc1cc(Nc2cc(=O)n(CCCCN3CCN(c4c(F)cc5c(=O)c(C(=O)O)cn(C6CC6)c5c4F)CC3CO)c(=O)[nH]2)ccc1C` (configuration not stated) came in with an ED50 of 35 mg/kg. The MIC in the assay on Enterococcus faecium [1] was 2.5 µg/mL (≈ 3.68 µM); against Bacillus subtilis, 0.625 µg/mL (≈ 0.921 µM); against Enterococcus faecium [2], 2.5 µg/mL (≈ 3.68 µM); in the assay with Escherichia coli, above 40 µg/mL; in the assay with Enterococcus faecalis, 2.5 µg/mL (≈ 3.68 µM); with Staphylococcus aureus [3], 5 µg/mL (≈ 7.37 µM).

As for `CCc1cc(Nc2cc(=O)n(CCCCN3CCN(c4cc5c(cc4F)c(=O)c(C(=O)O)cn5-c4ccc(F)cc4F)CC3)c(=O)[nH]2)ccc1C`, it took a dose of 27 mg/kg to reach the 50% effect level in the assay with Mus musculus (ED50). In addition, the minimal inhibitory concentration (MIC) was 1.25 µg/mL (≈ 1.78 µM) against Enterococcus faecium [1]; 0.313 µg/mL (≈ 0.445 µM) in the assay on Bacillus subtilis; 1.25 µg/mL (≈ 1.78 µM) with Enterococcus faecium [2]; above 40 µg/mL against Escherichia coli; 1.25 µg/mL (≈ 1.78 µM) in the assay on Enterococcus faecalis.

Regarding `CCc1cc(Nc2cc(=O)n(CCCCN3CCN(c4cc5c(cc4F)c(=O)c(C(=O)O)cn5-c4ccc(F)cc4)CC3)c(=O)[nH]2)ccc1C`, the MIC in the assay on Enterococcus faecium [1] is 1.25 µg/mL (≈ 1.83 µM); in the assay with Bacillus subtilis, 0.156 µg/mL (≈ 0.228 µM); against Enterococcus faecium [2], 1.25 µg/mL (≈ 1.83 µM); in the assay on Escherichia coli it was above 40 µg/mL; in the assay with Enterococcus faecalis it was 0.625 µg/mL (≈ 0.913 µM); with Staphylococcus aureus [5] it was 0.625 µg/mL (≈ 0.913 µM). Besides, the values for the MIC against Staphylococcus aureus [6] and in the assay with Staphylococcus aureus [3] were 1.25 µg/mL (≈ 1.83 µM) and 2.5 µg/mL (≈ 3.65 µM), respectively. Besides, the inhibition constant (Ki) in [4] was determined as 17 nM.

For `CCc1cc(Nc2cc(=O)n(CCCCN3CCN(c4cc5c(cc4F)c(=O)c(C(=O)O)cn5C4CC4)C[C@H]3C)c(=O)[nH]2)ccc1C`, in the assay with Mus musculus, it took a dose of 20 mg/kg to reach the 50% effect level (ED50). Further, the MIC in the assay with Enterococcus faecium [1] turned out to be 0.625 µg/mL (≈ 0.969 µM); in the assay on Bacillus subtilis, 0.313 µg/mL (≈ 0.485 µM); with Enterococcus faecium [2], 0.625 µg/mL (≈ 0.969 µM); in the assay with Enterococcus faecalis, 0.625 µg/mL (≈ 0.969 µM); with Staphylococcus aureus [3], 2.5 µg/mL (≈ 3.88 µM).

Take `CCc1cc(Nc2cc(=O)n(CCCCCN3CC4CCCN(c5cc6c(cc5F)c(=O)c(C(=O)O)cn6C5CC5)C4C3)c(=O)[nH]2)ccc1C` (configuration not stated): the MIC was 1.25 µg/mL (≈ 1.83 µM) against Bacillus subtilis; above 80 µg/mL in the assay with Enterococcus faecium [2]; above 80 µg/mL in the assay on Escherichia coli; above 80 µg/mL in the assay with Enterococcus faecalis; 1.25 µg/mL (≈ 1.83 µM) in the assay on Staphylococcus aureus [5]; 2.5 µg/mL (≈ 3.65 µM) in the assay with Staphylococcus aureus [6]. In addition, the MIC in the assay on Staphylococcus aureus [3] is above 80 µg/mL. Besides, the Ki in assay [4] turned out to be 41 nM.

With `Cc1ccc(Nc2cc(=O)n(CCCCN3CCN(c4cc5c(cc4F)c(=O)c(C(=O)O)cn5C4CC4)CC3)c(=O)[nH]2)cc1C`, the minimum inhibitory concentration (MIC) in the assay with Enterococcus faecium [1] was 1.25 µg/mL (≈ 2.03 µM); in the assay with Bacillus subtilis, 0.313 µg/mL (≈ 0.508 µM); with Enterococcus faecium [2] it was 2.5 µg/mL (≈ 4.05 µM); in the assay on Escherichia coli, above 40 µg/mL; against Enterococcus faecalis it was 2.5 µg/mL (≈ 4.05 µM); against Staphylococcus aureus [5], 0.625 µg/mL (≈ 1.01 µM). Further, the results for the MIC against Staphylococcus aureus [6] and against Staphylococcus aureus [3] were 1.25 µg/mL (≈ 2.03 µM) and 5 µg/mL (≈ 8.11 µM), respectively.

Consider `CCc1cc(Nc2cc(=O)n(CCCCCN3CC4OCCN(c5cc6c(cc5F)c(=O)c(C(=O)O)cn6C5CC5)C4C3)c(=O)[nH]2)ccc1C` (configuration not stated), for which the minimal inhibitory concentration (MIC) in the assay on Enterococcus faecium [1] is 10 µg/mL (≈ 14.6 µM); with Bacillus subtilis, 0.625 µg/mL (≈ 0.91 µM); in the assay with Enterococcus faecium [2], above 80 µg/mL; in the assay with Escherichia coli, 40 µg/mL (≈ 58.2 µM); in the assay with Enterococcus faecalis, 5 µg/mL (≈ 7.28 µM); in the assay on Staphylococcus aureus [5], 0.625 µg/mL (≈ 0.91 µM). Further, the minimal inhibitory concentration (MIC) with Staphylococcus aureus [6] amounted to 1.25 µg/mL (≈ 1.82 µM); against Staphylococcus aureus [3], 5 µg/mL (≈ 7.28 µM). For the same molecule, the Ki in [4] was 33 nM.

`CCc1cc(Nc2cc(=O)n(CCCCN3CCN(c4cc5c(cc4F)c(=O)c(C(=O)O)cn5C4CC4)CC3C)c(=O)[nH]2)ccc1C` (configuration not stated) yielded a 50% effective dose (ED50) in the assay with Mus musculus of 20 mg/kg. The MIC against Enterococcus faecium [1] amounted to 0.626 µg/mL (≈ 0.971 µM); against Bacillus subtilis, 0.313 µg/mL (≈ 0.485 µM); against Enterococcus faecium [2], 1.25 µg/mL (≈ 1.94 µM); against Escherichia coli, 40 µg/mL (≈ 62 µM); in the assay on Enterococcus faecalis, 1.25 µg/mL (≈ 1.94 µM); against Staphylococcus aureus [3], 1.25 µg/mL (≈ 1.94 µM). Further, the Ki in assay [4] stood at 26 nM.

Turning to `CCc1cc(Nc2cc(=O)n(CCCCN3CCN(c4c(F)cc5c(=O)c(C(=O)O)cn(CC)c5c4F)CC3)c(=O)[nH]2)ccc1C`, the MIC is 0.625 µg/mL (≈ 0.982 µM) in the assay with Enterococcus faecium [1]; 0.313 µg/mL (≈ 0.492 µM) in the assay on Bacillus subtilis; 1.25 µg/mL (≈ 1.96 µM) with Enterococcus faecium [2]; above 40 µg/mL against Escherichia coli; 1.25 µg/mL (≈ 1.96 µM) in the assay with Enterococcus faecalis.

Molecule `CCc1cc(Nc2cc(=O)n(CCCCN3CCN(c4cc5c(cc4F)c(=O)c(C(=O)O)cn5C4CC4)C[C@@H]3C)c(=O)[nH]2)ccc1C` came in with a median effective dose (ED50) in the assay with Mus musculus of 30 mg/kg. Further, the MIC against Enterococcus faecium [1] came to 0.625 µg/mL (≈ 0.969 µM); against Enterococcus faecium [2] it was 1.25 µg/mL (≈ 1.94 µM); with Escherichia coli it was 40 µg/mL (≈ 62 µM); against Enterococcus faecalis it was 0.625 µg/mL (≈ 0.969 µM); against Staphylococcus aureus [6], 1.25 µg/mL (≈ 1.94 µM); against Staphylococcus aureus [3] it was 1.25 µg/mL (≈ 1.94 µM).

Turning to `CCc1cc(Nc2cc(=O)n(CCCCO)c(=O)[nH]2)ccc1C`, the minimal inhibitory concentration (MIC) in the assay on Enterococcus faecium [1] was 5 µg/mL (≈ 15.8 µM); against Bacillus subtilis, 1.25 µg/mL (≈ 3.94 µM); against Enterococcus faecium [2], 5 µg/mL (≈ 15.8 µM); with Escherichia coli it was above 40 µg/mL; in the assay with Enterococcus faecalis it was 5 µg/mL (≈ 15.8 µM); against Staphylococcus aureus [5], 5 µg/mL (≈ 15.8 µM). For the same molecule, the MIC against Staphylococcus aureus [6] and with Staphylococcus aureus [3] was 5 µg/mL (≈ 15.8 µM) throughout. Moreover, the Ki in assay [4] was found to be 66 nM.

As usually defined, the ED50 is the dose at which the effect has come halfway, by size or by number of responders. Higher therefore signals weaker potency. As usually defined, the MIC is the lowest concentration found to suppress growth. Higher therefore signals a need for much substance. Usually Ki stands for the equilibrium dissociation constant of an inhibitor or competing ligand from its target.
